TAAR1 antagonist – antagonists of human TAAR1. Q96RJ0. CHO RD-HGA16 TAAR1, Fluo-8 calcium fluorescence, antagonist. inhibition, % at 3 µM. actives 1.5% (n = 360,000). AID 624466;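 active = inhibition above a per-plate cutoff, the mean inhibition of test compounds on that plate plus 3 SD, cut at about 49% in these data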;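 note: 0% = DMSO plus EC80 beta-PEA response and 100% = DMSO alone without agonist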
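Test system: hTAAR1-expressing CHO RD-HGA16 cells, Gα16-coupled; Probe or stimulus: EC80 β-phenethylamine stimulus; Compound dosing: single nominal final test compound concentration of 3 µM; Timing: 140 s kinetic read after compound, 140 s after agonist; Signal: Fluo-8 calcium-sensitive fluorescence; Measure: % inhibition of agonist calcium response; Controls: DMSO and EC80 PEA controls.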
OXTR agonist – agonists of human oxytocin receptor | P30559 | actives 0.32% (n = 320,000) | CHO-OTR cells, Fluo-8 calcium fluorescence; normalized: DMSO 0%, oxytocin 100% | AID 2435 | activation, % at 3 µM;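 active = activation above the mean of all tested compounds plus 3 SD, cutoff set per screening run, cut at about 20% in these data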;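 note: peak over basal fluorescence ratio from a 100 s FLIPR kinetic read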
OXTR potentiator – potentiates the human oxytocin receptor response; P30559; CHO-OTR cells, Fluo-8 calcium fluorescence, potentiator mode; 0% = oxytocin EC15, 100% = EC100; activation, % at 3 µM; actives 0.061% (n = 320,000);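 active = activation above that plate's cutoff, the mean activation of tested compounds plus 3 SD, cut at about 6.6% in these data, passing the limit was not always enough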;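 note: 100% uses oxytocin at 75 nM as the full agonist control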
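Assay system: CHO cell line stably expressing human OTR. Reagent: EC15 oxytocin agonist. Dosing: single dose, 3.0 µM nominal final compound concentration. Timing: compound 6 min at room temperature before oxytocin, 100 s read. Signal: kinetic Fluo-8 calcium fluorescence. Controls: oxytocin EC15 low and EC100 high.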
TAAR1 ag – agonists of human TAAR1; actives 0.99% (n = 360,000); CHO RD-HGA16 TAAR1, Fluo-8 calcium fluorescence; vehicle wells 0%, saturating PEA agonist 100%; activation, % at 3 µM;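 active = activation above the mean activation of all test compounds in the run plus 3 SD, cut at about 38% in these data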
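Repeats: no replicates (n 1) | Material: CHO-derived RD-HGA16 cells with stable Gα16 and human TAAR1 | Technique: Kinetic Fluo-8 calcium fluorescence | Schedule: 17-24 h seeding, 75 min 37 °C dye, 30 min RT | Evaluation: % activation from peak over basal fluorescence ratio, DMSO-to-PEA scaled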
V1R ag counter – activates human V1a receptor in oxytocin agonist counter-screen; activation, % at 3 µM; actives 0.25% (n = 320,000); CHO-V1R cells, Fluo-8 calcium fluorescence, agonist mode; 0% DMSO, 100% 3 nM vasopressin; P37288;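 active = activation above the mean activation of all tested compounds plus 3 SD, per screening run, cut at about 20% in these data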;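 note: signal is peak over basal fluorescence ratio across a 100 second FLIPR read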
Target sequence (P37288 whole entry, looked up): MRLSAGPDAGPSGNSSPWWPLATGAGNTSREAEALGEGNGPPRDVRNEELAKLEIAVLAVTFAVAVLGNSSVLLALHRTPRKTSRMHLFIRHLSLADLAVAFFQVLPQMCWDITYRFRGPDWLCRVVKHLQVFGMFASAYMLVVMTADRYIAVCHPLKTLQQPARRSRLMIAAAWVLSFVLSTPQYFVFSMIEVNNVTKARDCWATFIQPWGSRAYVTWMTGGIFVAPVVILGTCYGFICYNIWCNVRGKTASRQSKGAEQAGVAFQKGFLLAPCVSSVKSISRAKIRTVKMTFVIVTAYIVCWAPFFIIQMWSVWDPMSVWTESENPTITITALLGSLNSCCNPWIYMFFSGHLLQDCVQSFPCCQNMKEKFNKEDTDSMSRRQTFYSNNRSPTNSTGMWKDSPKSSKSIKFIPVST
The depositor's hits bear a star. Shown are actives, neighbours in structure and some others; about 2.3% of the full set was active somewhere.

What do the screens show for `CC1(C)CCN2CCC(C)(C)c3c(O)ccc1c32`?
TAAR1 antagonist: 17.4; OXTR agonist: 24.7*; OXTR potentiator: -11.3; TAAR1 ag: 23.6; V1R ag counter: 28.2*

What do the screens show for `CCN(CC(=O)NCc1ccc(F)cc1)C(=O)/C=C/c1cc(OC)ccc1OC`?
TAAR1 antagonist: -9.5; TAAR1 ag: 2.8

How did O=C(O)c1ccc(COc2ccc3ccccc3c2/C=C2/NC(=O)N(Cc3ccc(F)cc3)C2=O)cc1 do in these assays?
TAAR1 antagonist: 56.0*; TAAR1 ag: 13.8

Results for CN(C)CCCNC(=O)C[C@H]1C[C@H](C(=O)N2CCOCC2)[C@@]2(C)c3[nH]c4cc(CCC(=O)N(C)C)ccc4c3CCN2C1=O ?
TAAR1 antagonist: -4.5; TAAR1 ag: 0.8

Results for CN(Cc1ccccc1)S(=O)(=O)c1ccc(Cl)c(C(=O)NCc2cccnc2)c1 ?
TAAR1 antagonist: 6.0; OXTR agonist: 1.5; OXTR potentiator: -4.4; TAAR1 ag: 3.3; V1R ag counter: 1.6

What do the screens show for `CCN(C(=O)COc1cc(=O)n(CC)c2ccccc12)c1cc(Cl)ccc1OC`?
TAAR1 antagonist: 48.8*; OXTR agonist: -0.6; OXTR potentiator: -0.7; TAAR1 ag: 8.2; V1R ag counter: 0.3

How did COc1ccc2sc(N(CCCN(C)C)C(=O)c3ccc(S(=O)(=O)N(C)Cc4ccccc4)cc3)nc2c1 do in these assays?
TAAR1 antagonist: 34.6; OXTR agonist: 5.5; OXTR potentiator: -5.5; TAAR1 ag: 43.1*; V1R ag counter: 0.7

How did O=C(Nc1cccc(NC(=O)c2ccco2)c1)c1ccccc1 do in these assays?
TAAR1 antagonist: -1.2; OXTR agonist: 2.4; OXTR potentiator: -2.8; TAAR1 ag: -0.7; V1R ag counter: 1.4

What do the screens show for `O=C(Nc1cccnc1)c1ccc(Br)s1`?
TAAR1 antagonist: 15.3; OXTR agonist: -0.4; OXTR potentiator: -2.5; TAAR1 ag: 5.9; V1R ag counter: 0.3

How did O=C(CSc1nnc(Cc2ccccc2)o1)N1CCCc2ccccc21 do in these assays?
TAAR1 antagonist: -16.7; OXTR agonist: 2.8; OXTR potentiator: -7.3; TAAR1 ag: 8.1; V1R ag counter: -0.2

Results for CCOC(=O)C1CCCN(C(=S)Nc2ccc(Nc3ccccc3)cc2)C1 (centres undefined) ?
TAAR1 antagonist: 41.9; OXTR agonist: -0.2; OXTR potentiator: -15.8; TAAR1 ag: 43.7*; V1R ag counter: 0.3

How did O=C(NCCc1ccc(Cl)cc1)c1ccc(CS(=O)Cc2ccc(Cl)cc2)o1 (centres undefined) do in these assays?
TAAR1 antagonist: 25.5; OXTR agonist: 1.7; OXTR potentiator: -9.4; TAAR1 ag: 3.4; V1R ag counter: 4.4

How did O=C(NC(=S)NNC(=O)c1ccccc1O)c1ccc([N+](=O)[O-])cc1 do in these assays?
TAAR1 antagonist: 21.1; OXTR agonist: 7.2; OXTR potentiator: -11.9; TAAR1 ag: 44.1*; V1R ag counter: 11.2

Results for COc1ccccc1N1CCN(CC(=O)Nc2ccccc2C(=O)NCCc2ccccc2)CC1 ?
TAAR1 antagonist: 55.0*; OXTR agonist: -1.9; OXTR potentiator: -6.3; TAAR1 ag: 11.0; V1R ag counter: -0.1

What do the screens show for `CCCCN(Cc1ccccc1)S(=O)(=O)c1ccc2[nH]c(=O)oc2c1`?
TAAR1 antagonist: 48.6*; OXTR agonist: -1.3; OXTR potentiator: -17.7; TAAR1 ag: 12.8; V1R ag counter: 0.5

What do the screens show for `O=C(Nc1ccc(C(=O)NCCCN2CCN(c3ccc(F)cc3)CC2)cc1)C1=CSCCO1`?
TAAR1 antagonist: 23.4; OXTR agonist: 29.3*; OXTR potentiator: -14.7; TAAR1 ag: 45.4*; V1R ag counter: 25.7*

How did Cc1ccc2cc(CN(Cc3ccc4c(c3)OCO4)Cc3nnnn3Cc3ccco3)c(=O)[nH]c2c1 do in these assays?
TAAR1 antagonist: 46.7; OXTR agonist: -1.0; OXTR potentiator: -23.5; TAAR1 ag: 6.7; V1R ag counter: -0.3

How did CC(=O)Nc1nc(COc2ccc3ccccc3c2)cs1 do in these assays?
TAAR1 antagonist: 34.6; OXTR agonist: 14.4; OXTR potentiator: -11.4; TAAR1 ag: 38.3*; V1R ag counter: 8.5

What do the screens show for `CN(C(=O)CSc1nc(N)cc(N)n1)C1CCS(=O)(=O)C1` (centres undefined)?
TAAR1 antagonist: -29.1; OXTR agonist: 0.1; OXTR potentiator: -3.7; TAAR1 ag: 2.3; V1R ag counter: -0.2

Results for NC(=O)c1ncn([C@@H]2O[C@H](C(=O)N[C@H](Cc3ccccc3)C(=O)N3CCN(c4ccc(Cl)cn4)CC3)[C@@H](O)[C@H]2O)n1 ?
TAAR1 antagonist: -20.9; TAAR1 ag: 5.7

How did CC1Sc2ccc(S(=O)(=O)N3CCC(C(=O)Nc4cccc(Cl)c4)CC3)cc2NC1=O (centres undefined) do in these assays?
TAAR1 antagonist: 48.8*; OXTR agonist: 3.5; OXTR potentiator: -6.0; TAAR1 ag: 3.6; V1R ag counter: 6.1

Results for O=C(O)c1ccc(-c2nn3c(=O)cc(N4CCNCC4)nc3s2)cc1 ?
TAAR1 antagonist: -2.6; TAAR1 ag: 0.5

What do the screens show for `CCS(=O)(=O)c1ccc(-c2cccc(NC(=O)COc3ccc(Cl)cc3)c2)nn1`?
TAAR1 antagonist: 49.2*; OXTR agonist: 3.8; OXTR potentiator: -13.6; TAAR1 ag: 7.6; V1R ag counter: 5.0

How did O=C(c1cc(-c2cccnc2)nc2ccc(Cl)cc12)N1CCN(S(=O)(=O)c2cccs2)CC1 do in these assays?
TAAR1 antagonist: 51.2*; OXTR agonist: 2.3; OXTR potentiator: -4.5; TAAR1 ag: 9.6; V1R ag counter: 3.1

How did Cc1cc(Br)cn2c(Cc3cccc(Cl)c3)c(C3CCCCC3)nc12 do in these assays?
TAAR1 antagonist: -11.3; TAAR1 ag: -1.0

Results for CCOC(=O)[C@]12CCC=C1N(Cc1ccc3c(c1)OCO3)C(=O)[C@H](CC(=O)N1CCCC1)C2 ?
TAAR1 antagonist: -9.2; TAAR1 ag: 1.2

How did C=CC[C@H](CC(=O)N(CCO)Cc1ccccc1)C(=O)N[C@@H](COC(=O)[C@@H](CC=C)Cc1ccc(F)cc1)Cc1c[nH]c2ccccc12 do in these assays?
TAAR1 antagonist: 59.5*; OXTR agonist: 2.2; OXTR potentiator: -10.2; TAAR1 ag: 4.4; V1R ag counter: 3.8

What do the screens show for `CCOC(=O)NCc1ccc(S(=O)(=O)Nc2ccc(C)cc2)cc1`?
TAAR1 antagonist: -1.3; OXTR agonist: 14.4; OXTR potentiator: -20.1; TAAR1 ag: 44.1*; V1R ag counter: 9.8

What do the screens show for `Cc1cc(=O)[nH]c(SCC(=O)NCCC2=CCCCC2)n1`?
TAAR1 antagonist: 2.8; OXTR agonist: -0.9; OXTR potentiator: -10.3; TAAR1 ag: 41.4*; V1R ag counter: 0.6

What do the screens show for `COc1ccccc1N1CCN(C(=O)C2CCCN(S(=O)(=O)c3ccc4c(c3)CCCN4C(C)=O)C2)CC1` (centres undefined)?
TAAR1 antagonist: 67.9*; OXTR agonist: 6.6; OXTR potentiator: -22.8; TAAR1 ag: 15.0; V1R ag counter: 6.9
